ChEMBL document CHEMBL4261631, “Synthetic thiosemicarbazones as a new class of Mycobacterium tuberculosis protein tyrosine phosphatase A inhibitors” (Bioorg Med Chem, 2018)

target: T1, Low molecular weight protein-tyrosine phosphatase A (Mycobacterium tuberculosis) (UniProt P9WIA1); assay: Inhibition of recombinant Mycobacterium tuberculosis PtpA at 25 uM using p-nitrophenyl phosphate as substrate preincubated for 10 mins followed by substrate addition and measured every minute for 10 mins by UV-VIS spectrophotometric analysis
T1 sequence (whole entry): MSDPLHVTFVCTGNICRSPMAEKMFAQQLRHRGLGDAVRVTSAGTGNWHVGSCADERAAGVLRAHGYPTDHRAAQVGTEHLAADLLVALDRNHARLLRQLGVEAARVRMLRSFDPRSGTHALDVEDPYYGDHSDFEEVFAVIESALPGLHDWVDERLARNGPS
Method in brief: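 Single-point screen at 25 µM final (from 1 mM DMSO stock, 2.5% DMSO final). 50 nM recombinant Mtb PtpA in 20 mM imidazole pH 7.0, premixed with compound 10 min at 37 °C. Reaction started with 10 mM pNPP. A410 read each min for 10 min at 37 °C. Residual activity from absorbance difference 7 min minus 2 min versus no-inhibitor wells. Triplicate.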

Row | SMILES | inhibition [%]
1 | COc1ccc(NC(=S)N/N=C/c2ccc3c(c2)OCO3)cc1 | 0
2 | S=C(N/N=C/c1ccccc1)Nc1cccc2ccccc12 | 58.1
3 | Cc1ccc(NC(=S)N/N=C/c2ccc(N(C)C)cc2)cc1 | 35.4
4 | S=C(N/N=C/c1ccc(Cl)cc1)Nc1cccc2ccccc12 | 0
5 | Cc1ccc(NC(=S)N/N=C/c2ccc([N+](=O)[O-])cc2)cc1 | 37.2
6 | Cc1ccc(NC(=S)N/N=C/c2ccc(Cl)cc2)cc1 | 4.9
7 | COc1ccc(NC(=S)N/N=C/c2cc(OC)c(OC)c(OC)c2)cc1 | 0
8 | COc1ccc(NC(=S)N/N=C/c2ccc(N(C)C)cc2)cc1 | 3.9
9 | COc1ccc(/C=N/NC(=S)Nc2ccc(C)cc2)cc1 | 8.9
10 | S=C(N/N=C/c1ccc2c(c1)OCO2)Nc1cccc2ccccc12 | 62.6
11 | CN(C)c1ccc(/C=N/NC(=S)Nc2cccc3ccccc23)cc1 | 51.6
12 | S=C(N/N=C/c1cccc2ccccc12)Nc1cccc2ccccc12 | 10.3
13 | COc1ccc(/C=N/NC(=S)Nc2cccc3ccccc23)cc1 | 22.6
14 | COc1ccc(NC(=S)N/N=C/c2ccccc2)cc1 | 0
15 | Cc1ccc(NC(=S)N/N=C/c2ccc(Cl)c(Cl)c2)cc1 | 23.4
16 | COc1ccc(NC(=S)N/N=C/c2ccccc2[N+](=O)[O-])cc1 | 0
17 | COc1cc(/C=N/NC(=S)Nc2cccc3ccccc23)cc(OC)c1OC | 0
18 | Cc1ccc(NC(=S)N/N=C/c2ccc3ccccc3c2)cc1 | 29.3
19 | COc1ccc(NC(=S)N/N=C/c2ccc(C)cc2)cc1 | 0
20 | Cc1ccc(NC(=S)N/N=C/c2ccccc2[N+](=O)[O-])cc1 | 21.6
21 | COc1ccc(NC(=S)N/N=C/c2ccc(Cl)cc2)cc1 | 1
22 | COc1ccc(NC(=S)N/N=C/c2cc(OC)ccc2OC)cc1 | 0
23 | Cc1ccc(NC(=S)N/N=C/c2ccc(-c3ccccc3)cc2)cc1 | 26.3

Row | SMILES | inhibition [%]
24 | Cc1ccc(NC(=S)N/N=C/c2cccc3ccccc23)cc1 | 33.7
25 | COc1ccc(OC)c(/C=N/NC(=S)Nc2cccc3ccccc23)c1 | 44.2
26 | O=[N+]([O-])c1ccccc1/C=N/NC(=S)Nc1cccc2ccccc12 | 52.4
27 | COc1cc(/C=N/NC(=S)Nc2cccc3ccccc23)ccc1O | 0
28 | Cc1ccc(NC(=S)N/N=C/c2ccc3c(c2)OCO3)cc1 | 25.9
29 | COc1cc(/C=N/NC(=S)Nc2ccc(C)cc2)ccc1O | 8.8
30 | COc1ccc(OC)c(/C=N/NC(=S)Nc2ccc(C)cc2)c1 | 2.8
31 | COc1ccc(NC(=S)N/N=C/c2ccc([N+](=O)[O-])cc2)cc1 | 64.4
32 | Cc1ccc(NC(=S)N/N=C/c2ccccc2)cc1 | 16.6
33 | S=C(N/N=C/c1ccc2ccccc2c1)Nc1cccc2ccccc12 | 67.7
34 | COc1ccc(NC(=S)N/N=C/c2ccc(OC)c(OC)c2)cc1 | 0
35 | COc1ccc(/C=N/NC(=S)Nc2ccc(OC)cc2)cc1 | 0
36 | COc1ccc(NC(=S)N/N=C/c2ccc(O)c(OC)c2)cc1 | 6.6
37 | Cc1ccc(/C=N/NC(=S)Nc2ccc(C)cc2)cc1 | 0.7
38 | COc1ccc(NC(=S)N/N=C/c2cccc3ccccc23)cc1 | 22.7
39 | COc1ccc(NC(=S)N/N=C/c2ccc(-c3ccccc3)cc2)cc1 | 41.2
40 | COc1ccc(/C=N/NC(=S)Nc2ccc(C)cc2)cc1OC | 6.6
41 | COc1ccc(NC(=S)N/N=C/c2ccc(Cl)c(Cl)c2)cc1 | 21.4
42 | COc1cc(/C=N/NC(=S)Nc2ccc(C)cc2)cc(OC)c1OC | 0
43 | S=C(N/N=C/c1ccc(Cl)c(Cl)c1)Nc1cccc2ccccc12 | 83.7
44 | COc1ccc(NC(=S)N/N=C/c2ccc3ccccc3c2)cc1 | 23.7
45 | COc1ccc(/C=N/NC(=S)Nc2cccc3ccccc23)cc1OC | 64.5

target: T2, Low molecular weight protein-tyrosine phosphatase A (Mycobacterium tuberculosis, UniProt P9WIA1); assay: Inhibition of recombinant Mycobacterium tuberculosis PtpA using p-nitrophenyl phosphate as substrate preincubated for 10 mins followed by substrate addition and measured every minute for 10 mins by UV-VIS spectrophotometric analysis
T2 sequence (P9WIA1 whole entry): T1 sequence (whole entry)
Method in brief: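 Recombinant Mtb PtpA at 50 nM in 20 mM imidazole pH 7.0, premixed with inhibitor (0.5–50 µM, DMSO ≤4% v/v) 10 min at 37 °C. Started with 10 mM pNPP. A410 read each min for 10 min at 37 °C. Residual activity from 7 min minus 2 min absorbance versus no-inhibitor wells. IC50 by linear regression of % inhibition versus concentration. Triplicate, mean ± SD of three experiments.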

Row | SMILES | IC50 [µM]
46 | S=C(N/N=C/c1ccc2c(c1)OCO2)Nc1cccc2ccccc12 | 17.8
47 | COc1ccc(NC(=S)N/N=C/c2ccc([N+](=O)[O-])cc2)cc1 | 15.1
48 | S=C(N/N=C/c1ccc2ccccc2c1)Nc1cccc2ccccc12 | 23.7
49 | S=C(N/N=C/c1ccc(Cl)c(Cl)c1)Nc1cccc2ccccc12 | 13.4
50 | COc1ccc(/C=N/NC(=S)Nc2cccc3ccccc23)cc1OC | 18.2
